# Reference: ChEMBL document CHEMBL1152797, “Design and synthesis of 4-methoxyphenylacetic acid esters as 15-lipoxygenase inhibitors and SAR comparative studies of them” (Bioorg Med Chem, 2009)
# Active and inactive are the calls of the source. No cut-off for these calls is given here.
# What was measured:
# [1] = tested on: Glycine max; test: Inhibition of 15-lipoxygenase form soybean at 200 uM
# [2] = Inhibition of 15-lipoxygenase form soybean; parameters: species or system Glycine max
# [3] = Inhibition of human recombinant 15-lipoxygenase b
# Summary of the method: (§1)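 Human recombinant 15-LO (a or b), expressed in E. coli, at 10 µg/mL final in 50 mM Tris–HCl, pH 7.2. Linoleic acid substrate at 134 µM final, 20 ± 1 °C, compounds in DMSO (1% final). Absorbance read at 234 nm over 60–120 s against an inhibitor-plus-substrate blank. Triplicates, at least six controls; IC50 interpolated linearly near 50% activity.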
# [4] = Inhibition of human recombinant 15-lipoxygenase a; summary of the method: as §1
IC50 [2] [µM],Structure (SMILES),further results
137,C=C(C)Cc1ccc(OC)cc1,
145,C=C(CC)Cc1ccc(OC)cc1,
38.2,C=CCc1ccc(O)c(OC)c1 [EUGENOL],
56.5,COc1ccc(CC(=O)OC2CCCC2)cc1,
64,COc1ccc(CC(=O)OC2CCCCC2)cc1,
33,CCC(=O)Cc1ccc(OC)cc1,

# Second part, the compound before the results:
Structure (SMILES),IC50 [2] [µM],further results
C=C1CCc2cc(OC)ccc2C1,,Activity [1]: inactive
CCOC(=O)Cc1ccc(OC)cc1,32,IC50 [3]: 63.2 µM; IC50 [4]: 56.7 µM
COc1ccc(CC(=O)OC(C)C)cc1,34.4,
C=CCc1ccc(OC)c(OC)c1 [METHYLEUGENOL],96.1,
COC(=O)Cc1ccc(OC)cc1,56.2,
CCCCCOC(=O)Cc1ccc(OC)cc1,1.9,IC50 [3]: 11.7 µM; IC50 [4]: 30.9 µM
COc1ccc(CC(=O)OCC(C)C)cc1,88.1,
C=CCc1ccc(OC)cc1 [ESTRAGOLE],64.1,
CCCOC(=O)Cc1ccc(OC)cc1,11.6,
COc1ccc(CC(=O)OC(C)(C)C)cc1,38.7,
CCCCCCOC(=O)Cc1ccc(OC)cc1,35,
CCC(C)OC(=O)Cc1ccc(OC)cc1 (centres undefined),35.7,
COc1ccc2c(c1)CCC(=O)C2,,Activity [1]: inactive
CCCCOC(=O)Cc1ccc(OC)cc1,3.8,
